Assay outcomes (PubChem)
This is a sample that favours compounds with a hit; in the whole collection about 2.7% have one here.
SDO1 yeast rescue = growth rescue of sdo1-depleted yeast, primary screen, S. cerevisiae, bone marrow failure model | S. cerevisiae sdo1-depleted JHY4D growth rescue, OD600 30 h; stronger effect = higher value; pdr5 snq2 efflux-pump mutant strain | z-score at 10 µM | actives 0.21% (n = 140,000);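 active means z-score above 3 at both the 24 hr and the 30 hr optical density reads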;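 further: z-score against mean and SD of all compound wells on the same plate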
Yeast life ext = compounds extending yeast replicative lifespan, primary screen, S. cerevisiae, OD615; inhibition of the nicotinamide effect, % at 10 µM; actives 0.68% (n = 130,000); AID 775, 2007; S. cerevisiae growth with nicotinamide; deaD strain in restrictive glucose medium;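 active means inhibition above a set limit, placed 3 SD over the median of all compounds, cut at about 26% in these data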;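 further: 0% = nicotinamide-treated wells and 100% = cells grown without nicotinamide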
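Test system – modified budding yeast, DeaD strain · Compound – single dose 10 µM compound, 0.25% DMSO · Times – culture preincubation 4 h, compound exposure 48 h, both 30 °C · Detection – optical density (absorbance) at 615 nm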
RAM inhibit = inhibitors of the yeast RAM network, primary screen, dse1pr::URA3 reporter, 5-FOA selection | S. cerevisiae dse1pr::URA3 reporter, 5-FOA growth OD615, 2 d; analog-sensitive cbk1-as2 kinase mutant strain | inhibition, % at 50 µM | actives 1.8% (n = 190,000) | AID 868, 2007;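 active means inhibition above a set limit, 3 SD over mean compound inhibition, cut at about 8.4% in these data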;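 further: 0% = DMSO-only wells with no growth and 100% = 10 µM 1-NA-PP1 full growth; inhibition rescues growth on 5-FOA so higher OD means more RAM inhibition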
Yeast growth inh = growth inhibitors of yeast BB579 in restrictive medium, primary screen, yeast lifespan-shortening project, S. cerevisiae. actives 0.51% (n = 140,000). inhibition, % at 10 µM. OD615, 48 h. AID 804, 2007;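 active means inhibition above a set limit, 3 SD over the mean compound inhibition, cut at about 44% in these data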
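Test system: S. cerevisiae DeaD strain BB579 yeast; Medium: restrictive CSMM-D medium; Compound: one dose, 10 µM compound with 0.25% DMSO; Incubation: 4 h cell preincubation, 48 h compound exposure, 30 °C humidified; Signal: OD at 615 nm; Benchmarks: amphotericin B at 10 µg/mL as positive control.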
Starred values were filed as active, the others as inactive; x = no result shown; [ ] = remark or other dose.

SMILES	SDO1 yeast rescue	Yeast life ext	RAM inhibit	Yeast growth inh
C/C(=N\NC(=O)Cc1csc(N2CCOCC2)n1)c1ccc(Cl)c(Cl)c1	x	x	0	x
O=C(COC(=O)c1cccc(NS(=O)(=O)c2ccc(F)c(F)c2)c1)NC(=O)NC1CCCC1	0.36	0	5	3
N#Cc1nc(COc2ccccc2)oc1N1CCCCC1	-0.65	-6	0	3
S=C(Nc1ccc2cn[nH]c2c1)Nc1ccccc1Cl	-0.52	37*	0	-4
O=C(/C=C/c1cccs1)c1ccc(Br)cc1	-0.69	-33	2	-32
COc1ccc(NCc2ccc([N+](=O)[O-])s2)c(OC)c1	-0.07	-8	-1	100*
CCCc1cc(-c2n[nH]c(=S)n2C(C)c2ccccc2)cs1 (stereo not given)	-1.8	12	2	50*
CC(Oc1ccc(Cl)cc1)c1ccnn1S(=O)(=O)c1ccc(Cl)cc1 (stereo not given)	-0.32	-5	3	-45
O=C(CN1C(=O)C(=O)N(C2CCCC2)C1=O)Nc1ccc(N2CCOCC2)cc1	x	x	1	x
COC(=O)COc1ccc2c(-c3ccc(OC)cc3)cc(=O)oc2c1	-0.39	-7	5	-61
CCC1(C)SC(N)=NN1C(C)=O (stereo not given)	x	x	1	x
Brc1ccccc1-c1nnc(SCc2nc3ccccc3s2)o1	-1.4	-4	8.6*	1
CCOC(=O)Cn1nnnc1C(CC)N(Cc1cccs1)Cc1cc2ccc(OC)cc2[nH]c1=O (stereo not given)	-0.04	0	9.6*	-35
CNc1ccc2nnc(C(F)(F)C(F)(F)C(F)(F)F)n2n1	x	x	1	x
O=C(N/N=C/c1cccc([N+](=O)[O-])c1)C1CC(=O)N(c2ccc(F)cc2)C1 (stereo not given)	-0.83	10	1	-49
Cc1nn2c(-c3ccncc3)nnc2c2ccccc12	-2.1	-13	2	89*
O=C(c1cccc(Cl)c1)N1CCC(=O)N(C(COCc2cccc(Cl)c2)Cc2ccccc2)CC1 (stereo not given)	-0.71	6	9.5*	-40
COc1cc(OC)cc(-c2nc3ccccc3c(=O)n2OC(=O)c2ccc(C)c(C)c2)c1	-0.22	64*	4	-37
CC(C)C(NC(=O)c1ccccc1)C(=O)OCc1cc([N+](=O)[O-])cc2c1OCOC2 (stereo not given)	0.37	-7	1	-14
COc1ccc(/C=C2\CCCC(C(=O)C(F)(F)F)=C2O)cc1OC	x	x	5	x
N#Cc1c(-c2ccccc2)c(-c2ccccc2)nn(CC(=O)NNC(=O)Nc2ccccc2)c1=O	-0.36	62*	4	-10
O=C(COC(=O)CNC(=O)c1ccc(-c2ccccc2)cc1)NCc1ccco1	x	x	2	x
CCc1ccc(C(=O)/C=C/c2ccc([N+](=O)[O-])o2)cc1	-2.5	46*	2	-59
COc1ccc(C(=O)OCn2nnc3ccccc3c2=O)cc1[N+](=O)[O-]	x	x	2	x
CN(CCO)c1cnccn1	x	x	4	x
SMILES	SDO1 yeast rescue	Yeast life ext	RAM inhibit	Yeast growth inh
NS(=O)(=O)c1ccc(NC(=O)N2c3ccccc3Sc3ccccc32)cc1	0.06	-5	9.4*	-36
COc1cccc(/C=N/n2nnnc2N)c1OCc1ccccc1Cl	-0.16	x	1	-33
CN(Cc1ccccc1)S(=O)(=O)c1ccc2[nH]cc(C(=O)NCC3CCCO3)c(=O)c2c1 (stereo not given)	0.51[7.4 µM]	-15	8.7*	-34
C=C(C)COc1ccc(-c2[nH]ncc2-c2ccccc2OC)c(O)c1	-2.2	-11	-1	90*
Cc1ccc(C)n1-c1sc2c(c1C#N)CCCC2	-0.41	x	10*	-38
O=C(CCCN1C(=O)c2cccc3cccc(c23)C1=O)Nc1ccon1	x	x	3	x
O=C(O)c1ccccc1Cc1nc2cc(Cl)ccc2c(=O)[nH]1	x	x	8.6*	x
Cc1cc(Br)ccc1OCC(=O)N(Cc1nc(-c2ccccc2)no1)C(C)C	-1.1	-12	11*	-33
C/C(CC(=O)NCC(C)C)=N\NC(=O)COc1cc(C)c(Br)cc1Br	-0.33	-8	1	10
CN(Cc1ccccc1)C(=O)CSc1nc2ccccc2c(=O)n1Cc1ccco1	-1.8	0	9.2*	-33
Cc1cccc(C2(c3cccc(C)c3)OC(=O)c3ccccc32)c1	-1.3	-8	9.0*	-59
N#C/C(=C\c1cccs1)Sc1nc2ccccc2s1	-1.6	-7	9.1*	-53
O=C1c2ccccc2-c2onc3c(Oc4ccccc4)cc(O)c1c23	-1.2	92*	3	-46
O=C(/C(=C/c1ccccc1)n1cncn1)c1ccc(Cl)cc1Cl	-1.2	49*	-1	12
COc1ccc(C(C[N+](=O)[O-])c2c(-c3ccccc3)cc3ccccn23)cc1OC (stereo not given)	-1.2	25	1	19
CCOC(=O)c1ccc(CN(Cc2ccc(C)cc2)S(=O)(=O)c2cccc([N+](=O)[O-])c2)cc1	0.77	17	10*	-69
CCCCOc1cccc(C2(C(=O)O)CCCC2)c1	-0.82	28*	-1	-7
CCCCCCOC(=O)C(C#N)c1nc2ccccc2nc1N1CCN(C)CC1 (stereo not given)	-1.6	-25	0	-36
COc1ccc(/C=N/N=C2\SC(CC(=O)O)C(=O)N2c2ccccc2)cc1 (stereo not given)	1.3	4	4	-7
O=C(c1ccc(Cl)c(Cl)c1)N1CCC(=O)N(C(COCc2cccc(Cl)c2)Cc2ccccc2)CC1 (stereo not given)	-1.1	11	10*	-37
CSc1nnc(Cn2c(=O)sc3ccccc32)n1CCc1ccccc1	-0.76	0	8.9*	-28
O=c1c(F)cn(C2CCCO2)c(=O)n1Cc1ccc(Cl)cc1 (stereo not given)	x	x	0	x
CCN(CC)CCNC(=O)c1ccc(N2CCCCC2)c(NS(=O)(=O)c2ccc(C)cc2)c1	-1.2	-9	0	-37
CCC(=O)c1ccc(OCC(=O)OCC(=O)Nc2sccc2C(N)=O)cc1	x	x	8	x
CCCCCC(=O)N1CCN(CCN=CC2=C(O)CC(c3ccc(OC)cc3)CC2=O)CC1 (stereo not given)	0.87	8	1	-3
SMILES	SDO1 yeast rescue	Yeast life ext	RAM inhibit	Yeast growth inh
FC(F)(F)c1n[nH]c(=S)n1/N=C/c1ccco1	0.19	3	0	-7
CCOc1ccccc1C(=O)N[C@H](C(=O)OCc1cc([N+](=O)[O-])cc2c1OCOC2)C(C)C	-0.54	-3	8.8*	-42
O=C(NCCOc1ccc(F)cc1)c1ccccc1SCc1ccccc1	-0.57	7	9.5*	-34
Cn1c(NC2CCCCC2)c(N=O)c(=O)n(C)c1=O	x	x	1	x
CCN1C(=O)/C(=C\C=C\c2ccccc2[N+](=O)[O-])SC1=S	x	x	8.6*	x
O=C(CSc1nnc(-c2ccccc2)o1)c1ccc2c(c1)OCCO2	-0.3	-7	8.4*	-38
O=C(COC(=O)c1cc[n+]([O-])cc1)Nc1ccc([N+](=O)[O-])cc1Cl	x	x	0	x
